TAAR1 antag – human TAAR1 antagonists, primary screen, Fluo-8 calcium fluorescence, CHO RD-HGA16 cells. actives 1.5% (n = 360,000). Trace amine-associated receptor 1 (Homo sapiens), Q96RJ0. AID 624466, 2012. antagonist. inhibition, % at 3 µM;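 active = inhibition above a per-plate cutoff, the mean inhibition of test compounds on that plate plus 3 SD, cut at about 49% in these data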
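System: RD-HGA16 CHO cells with stable hTAAR1 and Gα16 | Probe or stimulus: EC80 β-phenethylamine stimulus | Dosing: 3 µM, single point | Times: Dye loading 75 min at 37 °C, then 30 min room temperature | Measured by: Fluo-8 calcium-sensitive fluorescence | Read-out basis: % inhibition of agonist calcium response | Replicates: n of 1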
TAAR1 agonist – human TAAR1 agonists, primary screen, Fluo-8 calcium fluorescence, CHO RD-HGA16 cells; vehicle wells 0%, saturating PEA agonist 100%; actives 0.99% (n = 360,000); Trace amine-associated receptor 1 (Homo sapiens), Q96RJ0; activation, % at 3 µM;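 active = activation above the mean activation of all test compounds in the run plus 3 SD, cut at about 38% in these data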
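test system = CHO RD-HGA16 cells carrying human TAAR1 plus Gα16 | schedule = 17-24 h seeding, 75 min 37 °C dye, 30 min RT | compound dosing = 3 µM single concentration | control set = DMSO and PEA EC100 | replicates = n 1 | signal = Fluo-8 fluorescence, 5 s baseline then 140 s kinetic read | measure = percent activation vs PEA EC100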
OX1R antag-1 – OX1R (HCRTR1) antagonists, primary screen, fluorescence, CHO/OX1R cells, Fluo-8 calcium, orexin A; Fluo-8 calcium fluorescence; inhibition, % at 5 µM; actives 0.43% (n = 330,000);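 active = inhibition above its plate's threshold, mean inhibition of all tested compounds on the plate plus 3 SD, cut at about 37% in these data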
Target sequence (O43613 whole entry, looked up): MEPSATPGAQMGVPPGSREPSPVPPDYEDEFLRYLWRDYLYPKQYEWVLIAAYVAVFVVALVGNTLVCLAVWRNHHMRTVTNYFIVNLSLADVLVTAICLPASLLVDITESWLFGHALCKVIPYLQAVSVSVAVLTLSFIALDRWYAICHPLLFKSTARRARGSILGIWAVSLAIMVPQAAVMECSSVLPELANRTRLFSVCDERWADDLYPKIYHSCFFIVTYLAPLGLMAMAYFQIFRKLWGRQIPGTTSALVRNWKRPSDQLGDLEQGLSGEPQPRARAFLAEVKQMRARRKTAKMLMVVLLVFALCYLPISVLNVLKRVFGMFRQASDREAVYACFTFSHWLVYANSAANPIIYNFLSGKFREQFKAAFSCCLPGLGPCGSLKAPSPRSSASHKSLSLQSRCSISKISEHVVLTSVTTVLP
GPR7 antag – GPR7 receptor antagonists, primary screen, cell-based, fluorescence, single concentration; Neuropeptides B/W receptor type 1 (Homo sapiens), P48145; GPR7-expressing cells, fluorescence antagonist assay; inhibition, % at 4.4 µM; actives 1.1% (n = 290,000); in the data active = inhibition above about 16%, passing the limit was not always enough;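 also: cells stimulated with the agonist NPW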
Target sequence (P48145 whole entry, looked up): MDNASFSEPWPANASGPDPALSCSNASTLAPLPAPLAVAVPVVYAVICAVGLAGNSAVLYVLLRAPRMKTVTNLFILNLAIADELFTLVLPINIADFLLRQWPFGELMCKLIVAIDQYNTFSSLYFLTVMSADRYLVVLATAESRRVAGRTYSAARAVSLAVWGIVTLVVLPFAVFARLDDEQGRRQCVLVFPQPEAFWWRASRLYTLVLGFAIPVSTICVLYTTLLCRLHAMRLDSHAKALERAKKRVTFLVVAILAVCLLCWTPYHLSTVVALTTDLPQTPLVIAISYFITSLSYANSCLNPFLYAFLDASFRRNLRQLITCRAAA
CHO parental Ca – ATP-evoked calcium signal inhibitors, parental CHO, primary screen, counter-screen for OX1R antagonist project, cell-based, fluorescence, Fluo-8 calcium dye; inhibition, % at 5.6 µM; actives 0.63% (n = 330,000); parental CHO-K1, ATP-induced calcium, Fluo-8 fluorescence; AID 463079, 2010;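 active = inhibition above that plate's mean sample inhibition plus 3 SD, cut at about 26% in these data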
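material = parental CHO cells | also added = ATP as calcium-mobilizing challenge | dosing = single point at 5.6 µM | detection = intracellular calcium via Fluo-8 no-wash fluorescent dye | read-out = % inhibition | benchmarks = low control ATP plus DMSO, high control DMSO only | repeats = one well per compound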
OX1R antag-2 – antagonists of human orexin 1 receptor (OX1R); actives 1.8% (n = 330,000); Orexin/Hypocretin receptor type 1 (Homo sapiens), O43613; inhibition, % at 6.6 µM; OX1R-expressing cells, FRET antagonist read-out; AID 485270, 2010; in the data active = inhibition mostly above about 38%, no sharp cut-off; inactive = mostly below about 40%
nonsel antag count – nonselective antagonists in TAAR1 counter-screen cells, counter-screen for hTAAR1 antagonist project, cell-based, fluorescence, calcium | shares compounds with TAAR1 antag | counterscreen cell line, antagonist mode | inhibition, % at 3 µM | actives 77% (n = 2,400); in the data active = inhibition above about 22%;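 also: CHO-Ga16 host cells stimulated with ATP at an EC80 level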
TAAR1 ant conf – human TAAR1 antagonists, retest of hits, confirmation, cell-based, fluorescence; shares compounds with TAAR1 antag; actives 40% (n = 2,400); inhibition, % at 3 µM; TAAR1-expressing cells, fluorescence antagonist read-out; AID 651785, 2012; in the data active = inhibition above about 49%;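 also: CHO-Ga16 host cells challenged with agonist PEA near its EC80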
Ga16 nonsel ag – calcium activation in Ga16-expressing cells, counter-screen for TAAR1 antagonist project, cell-based, fluorescence; shares compounds with TAAR1 antag; agonist counterscreen; activation, % at 3 µM; actives 18% (n = 2,400); AID 651953, 2012; in the data active = activation above about 12%
TAAR1 ag counter – TAAR1 activation by candidate antagonists – cell-based, fluorescence, counter-screen for TAAR1 antagonist project; activation, % at 3 µM; shares compounds with TAAR1 antag; AID 651955, 2012; actives 2% (n = 2,400); hTAAR1 cell line, agonist mode; in the data active = activation above about 37%;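 also: CHO cells stably expressing TAAR1 with calcium dye readout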
Large screens that a line does not name were inactive (follow-up assays come after a bar, where shown). The list is not random: actives were taken first. Their share in the collection is about 4.6%.

CC(C)c1ccc(OCC(=O)N(Cc2ccco2)C2CCS(=O)(=O)C2)cc1 (centres undefined)	none
CC1(C(=O)Nc2cccc3ncccc23)CCN1C(=O)Cc1ccc(-c2ccccc2)cc1 (centres undefined)	TAAR1 antag 67 (no result: OX1R antag-1, GPR7 antag, CHO parental Ca, OX1R antag-2) | nonsel antag count 29 | TAAR1 ant conf inactive | Ga16 nonsel ag inactive | TAAR1 ag counter inactive
CN(C)S(=O)(=O)c1cccc(NC(=O)COc2ccccc2C(=O)NCc2ccccc2)c1	TAAR1 antag 62.8 (no result: OX1R antag-1, GPR7 antag, CHO parental Ca, OX1R antag-2) | nonsel antag count 24.8 | TAAR1 ant conf inactive | Ga16 nonsel ag inactive | TAAR1 ag counter inactive
CC(=O)c1ccc(NC(=O)N2CCCC(C(=O)c3ccc4c(c3)OCO4)C2)cc1 (centres undefined)	TAAR1 antag 48.8 | nonsel antag count 22.5 | TAAR1 ant conf inactive | Ga16 nonsel ag inactive | TAAR1 ag counter inactive
CSc1ccccc1C(=O)OCC(=O)NC1CC1	none (no result: OX1R antag-1, GPR7 antag, CHO parental Ca, OX1R antag-2)
Cc1ccccc1C(=O)Oc1ccc(Sc2ccc(O)cc2)cc1	TAAR1 antag 60.7 | nonsel antag count inactive | TAAR1 ant conf inactive | Ga16 nonsel ag inactive | TAAR1 ag counter inactive
O=C(CNC(=O)c1ccc(Cl)cc1)NC(CO)c1ccccc1 (centres undefined)	none
Cc1ccn2cc(-c3cccc(NC(=O)C(C)C)c3)nc2c1	none
CC(C)[C@@H]1Cc2[nH][nH]c(=O)c2[C@H](CCc2ccccc2)O1	none (no result: OX1R antag-1, GPR7 antag, CHO parental Ca, OX1R antag-2)
COc1cccc(CNS(=O)(=O)c2ccc(S(=O)(=O)NC3CC3)cc2)c1	none
CC(C)(C)c1ccc(C(=O)OCCNC(=O)c2c(Cl)nc3ccccn23)cc1	TAAR1 antag 73 | nonsel antag count 29 | TAAR1 ant conf inactive | Ga16 nonsel ag inactive | TAAR1 ag counter inactive
CC(C)C(=O)Nc1cccc(C(=O)OCC(=O)c2ccc(Cl)cc2Cl)c1	TAAR1 antag 78.3 | nonsel antag count 54.4 | TAAR1 ant conf 61.0 | Ga16 nonsel ag 13.7 | TAAR1 ag counter inactive
O=c1oc(C2(O)CCCCC2)cc2ccc(/C=C/c3ccc(F)cc3)cc12	TAAR1 antag 63 (no result: GPR7 antag) | nonsel antag count 26 | TAAR1 ant conf inactive | Ga16 nonsel ag inactive | TAAR1 ag counter inactive
O=C(c1cc(-c2ccncc2)nc2ccccc12)N1CCN(S(=O)(=O)/C=C/c2ccccc2)CC1	TAAR1 antag 69.6 | nonsel antag count 28.8 | TAAR1 ant conf inactive | Ga16 nonsel ag inactive | TAAR1 ag counter inactive
CC(C)CCNC(=O)C(c1ccc(O)cc1)N(Cc1cccs1)C(=O)C1COc2ccccc2O1 (centres undefined)	TAAR1 antag 56.6 | nonsel antag count 26.8 | TAAR1 ant conf 54.0 | Ga16 nonsel ag inactive | TAAR1 ag counter inactive
COC(=O)c1nn(-c2ccccc2)c(Sc2ccc(Br)cc2)c1/C=N/O	none
CCCOC(=O)c1c(-c2ccc(OC)cc2)oc2ccc(-c3ccc(OC)nc3)cc12	none (no result: TAAR1 antag, TAAR1 agonist) | nonsel antag count inactive | Ga16 nonsel ag inactive
COc1ccc(C(=O)NCC(=O)OCC(=O)N2CCCc3ccccc32)cc1	none
Cc1ccc(C(=O)N/N=C/c2ccc(OC(=O)c3ccccc3Cl)cc2)cn1	none
O=C1c2ccccc2C(=O)N1CCc1nc(-c2ccc(Cl)cc2)no1	TAAR1 antag 63.4 | nonsel antag count 28.6 | TAAR1 ant conf inactive | Ga16 nonsel ag inactive | TAAR1 ag counter inactive
O=C(NCc1cc(C(F)(F)F)ccc1Cl)c1cccc2c1C(=O)c1ccc(N3CCCCC3)cc1S2(=O)=O	none (no result: GPR7 antag)
COc1ccc(/C=N/NC(=O)c2cccnc2)cc1COc1ccc([N+](=O)[O-])c(C)c1	TAAR1 antag 63.7 | nonsel antag count 38.3 | TAAR1 ant conf 53.3 | Ga16 nonsel ag 11.7 | TAAR1 ag counter inactive
COc1ccc(CCNCC(O)c2ccccc2)cc1 (centres undefined)	none
Cc1c(O)nc2ccccn2c1=O	none
O=C(O)c1cc(O)c2c(c1)[C@H]([C@H]1c3cc(C(=O)O)cc(O)c3C(=O)c3c(O[C@@H]4O[C@H](CO)[C@@H](O)[C@H](O)[C@H]4O)cccc31)c1cccc(OC3O[C@H](CO)[C@@H](O)[C@H](O)[C@H]3O)c1C2=O (some centres undefined)	none (no result: GPR7 antag)
COc1ccc(C(=O)NCc2nnc(SCC(=O)NC3CCCCC3)o2)cc1	none
O=C(O)c1ccc(Cn2cnc3cccnc32)cc1	none
COc1ccc(NC(=O)c2cc(-c3ccncc3)nc3ccccc23)c(OC)c1	none (no result: GPR7 antag)
COc1ccc2cc(-c3cc(C(=O)OCC(=O)NC4CCS(=O)(=O)C4)c4ccccc4n3)ccc2c1 (centres undefined)	TAAR1 antag 58.9 | nonsel antag count 40.9 | TAAR1 ant conf 51.4 | Ga16 nonsel ag 11.8 | TAAR1 ag counter inactive
Cc1ccc(CNC(=O)c2cc(-c3ccccc3C)nn2CC2CC(c3cccnc3)=NO2)cc1 (centres undefined)	TAAR1 antag 64 (no result: GPR7 antag) | nonsel antag count 26 | TAAR1 ant conf inactive | Ga16 nonsel ag inactive | TAAR1 ag counter inactive
CCc1ccc(NC(=O)C2=CC(c3ccc(OC)c(OC)c3)=NS(=O)(=O)N2C)cc1	TAAR1 antag 68 | nonsel antag count 33 | TAAR1 ant conf inactive | Ga16 nonsel ag inactive | TAAR1 ag counter inactive
Cc1ccc(S(=O)(=O)NC2CCCc3ccccc32)cc1C (centres undefined)	TAAR1 antag 50.4 | nonsel antag count inactive | TAAR1 ant conf inactive | Ga16 nonsel ag inactive | TAAR1 ag counter inactive
CCOc1ccc2nc(NC(=O)CN3CCC(n4nnc5cc(F)ccc54)CC3)sc2c1	TAAR1 antag 68.0 | nonsel antag count 23.4 | TAAR1 ant conf inactive | Ga16 nonsel ag inactive | TAAR1 ag counter inactive
O=C(NCc1cc(C(F)(F)F)ccc1Cl)c1cccc2c1C(=O)c1ccc(N3CCOCC3)cc1S2(=O)=O	TAAR1 antag 60.5 (no result: GPR7 antag) | nonsel antag count 33.2 | TAAR1 ant conf 49.9 | Ga16 nonsel ag 22.2 | TAAR1 ag counter inactive
Nc1ccccc1C(=O)NN=Cc1cccc([N+](=O)[O-])c1	none (no result: OX1R antag-1, GPR7 antag, CHO parental Ca, OX1R antag-2)
